Measurements published in ChEMBL document CHEMBL4118114 (Bioorg Med Chem, 2018).
pEC50, pIC50, pKi: −log10 of the molar value. Starred links: 1 amine or outer side, 2 acyl side, 3 side chain; linkers in the order of their positions; H or OH if unused. Positions of bridges follow the written chain, without caps; N, C: chain ends. Non-standard residues stand in square brackets, D forms with d. Residues, ends and D or L forms follow the SMILES beside them. oXylylene = c1ccc(C[*:2])c(C[*:1])c1; X1 = O=C(CCC[*:2])[*:1]; Mpa = O=C(O)CCS

Assays:
[1] = Half life in Sherman rat plasma; format: ADME, cell-free
[2] = molecular target: T1, Vasopressin V1a receptor (Homo sapiens, UniProt P37288); experiment: Displacement of [3H]AVP from human liver vasopressin V1a receptor expressed in HEK293 cell membrane after 1 hr by scintillation counting method; format: cell membranes
T1 sequence (P37288 whole entry): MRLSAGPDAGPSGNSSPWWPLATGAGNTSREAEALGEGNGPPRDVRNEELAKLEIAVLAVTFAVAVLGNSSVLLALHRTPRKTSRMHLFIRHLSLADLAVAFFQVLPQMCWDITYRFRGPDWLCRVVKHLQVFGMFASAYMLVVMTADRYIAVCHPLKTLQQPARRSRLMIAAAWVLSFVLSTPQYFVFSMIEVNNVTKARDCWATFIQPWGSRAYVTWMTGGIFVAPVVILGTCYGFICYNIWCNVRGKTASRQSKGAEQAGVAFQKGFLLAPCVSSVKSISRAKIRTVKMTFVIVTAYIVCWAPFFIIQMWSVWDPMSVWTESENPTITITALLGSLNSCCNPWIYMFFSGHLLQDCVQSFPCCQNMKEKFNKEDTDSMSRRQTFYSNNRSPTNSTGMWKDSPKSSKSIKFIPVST
Procedure, shortened: (§1)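 Membranes from transiently transfected HEK293 cells. Receptors were cloned from human liver (V1a) or kidney (V2) RNA. SPA assay with yttrium silicate beads in 50 mM Tris, 120 mM NaCl, 5 mM KCl, 2 mM CaCl2, 10 mM MgCl2. 4 nM [3H]AVP added, compound in 2% DMSO, 1 h at room temperature. Ki by Cheng-Prusoff. Three experiments in duplicate.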

[3] = molecular target: T2, Vasopressin V1b receptor (Homo sapiens, UniProt P47901); experiment: Displacement of [3H]AVP from human vasopressin V1b receptor expressed in HEK293 cell membrane after 1 hr by scintillation counting method; format: cell membranes
T2 sequence (P47901 whole entry): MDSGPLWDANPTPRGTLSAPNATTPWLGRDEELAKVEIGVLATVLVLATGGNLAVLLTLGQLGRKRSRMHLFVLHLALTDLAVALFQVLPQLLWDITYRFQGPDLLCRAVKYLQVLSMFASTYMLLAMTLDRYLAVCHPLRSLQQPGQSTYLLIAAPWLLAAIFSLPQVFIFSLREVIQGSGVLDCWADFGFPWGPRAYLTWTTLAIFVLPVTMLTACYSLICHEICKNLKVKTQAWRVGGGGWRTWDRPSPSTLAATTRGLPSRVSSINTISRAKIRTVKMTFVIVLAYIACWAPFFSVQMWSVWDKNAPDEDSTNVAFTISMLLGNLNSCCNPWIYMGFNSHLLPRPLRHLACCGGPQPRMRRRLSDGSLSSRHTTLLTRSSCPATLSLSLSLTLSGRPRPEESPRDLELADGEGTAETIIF

[4] = molecular target: T3, Vasopressin V2 receptor (Homo sapiens, UniProt P30518); experiment: Displacement of [3H]AVP from human kidney vasopressin V2 receptor expressed in HEK293 cell membrane after 1 hr by scintillation counting method; format: cell membranes; procedure, shortened: as §1
T3 sequence (P30518 whole entry): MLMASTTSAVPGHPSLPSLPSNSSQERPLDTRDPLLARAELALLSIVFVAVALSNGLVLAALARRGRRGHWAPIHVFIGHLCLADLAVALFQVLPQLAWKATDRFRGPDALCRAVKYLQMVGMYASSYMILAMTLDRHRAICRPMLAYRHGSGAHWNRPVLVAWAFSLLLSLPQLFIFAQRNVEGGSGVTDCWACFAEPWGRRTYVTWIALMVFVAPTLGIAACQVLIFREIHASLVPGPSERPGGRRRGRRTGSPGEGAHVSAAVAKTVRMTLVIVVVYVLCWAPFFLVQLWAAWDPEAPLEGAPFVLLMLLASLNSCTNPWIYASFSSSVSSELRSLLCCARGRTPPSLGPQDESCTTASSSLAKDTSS

[5] = molecular target: T4, Oxytocin receptor (Homo sapiens, UniProt P30559); experiment: Displacement of [3H]OT from human mammary gland oxytocin receptor expressed in HEK293 cell membrane after 1 hr by scintillation counting method; format: cell membranes
T4 sequence (P30559 whole entry): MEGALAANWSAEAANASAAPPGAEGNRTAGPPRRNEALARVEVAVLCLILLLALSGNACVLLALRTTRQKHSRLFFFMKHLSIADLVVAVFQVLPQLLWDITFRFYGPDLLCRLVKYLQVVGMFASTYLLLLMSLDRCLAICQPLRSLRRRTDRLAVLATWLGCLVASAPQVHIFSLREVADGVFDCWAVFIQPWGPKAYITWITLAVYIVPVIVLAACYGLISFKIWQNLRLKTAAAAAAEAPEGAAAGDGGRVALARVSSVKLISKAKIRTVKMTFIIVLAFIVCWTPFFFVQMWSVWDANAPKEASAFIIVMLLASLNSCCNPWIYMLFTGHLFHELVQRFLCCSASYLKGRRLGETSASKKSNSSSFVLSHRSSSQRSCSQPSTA
Procedure, shortened: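 Membranes from a stable HEK clone expressing human OTR cloned from mammary gland RNA. Filtration binding with 1 nM final [3H]OT in 50 mM Tris, 5 mM MgCl2, 0.1% BSA, pH 7.4, for 1 h at room temperature. GF/C filters, washed 5 times ice-cold. Ki by Cheng-Prusoff. Three experiments in duplicate.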

[6] = species on record: Homo sapiens; experiment: Selectivity index, ratio of Ki for human liver vasopressin V1a receptor to Ki for human mammary gland oxytocin receptor
Procedure, shortened: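 Ratio of binding Ki from the radioligand displacement assays, calculated as the strongest AVP receptor subtype binding value divided by the OTR value.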

[7] = species on record: Homo sapiens; experiment: Selectivity index, ratio of Ki for human mammary gland oxytocin receptor to Ki for human liver vasopressin V1a receptor
Procedure, shortened: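 Ratio of binding Ki from the radioligand displacement assays, calculated as the OTR binding value divided by the V1a value.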

[8] = molecular target: T4, Oxytocin receptor; experiment: (§2) Agonist activity at human mammary gland oxytocin receptor expressed in CHO cells assessed as increase in intracellular calcium flux measured for 5 mins by Fluo-4-AM dye based FLIPR assay; format: functional, cell-based
Procedure, shortened: (§3)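 Stably transfected CHO lines, one human receptor each, grown in F-12K with 10% FBS, geneticin 200 µg/mL, 37 °C, 10% CO2. Plated 50,000 cells/well for 24 h, then loaded 60 min with 2 µM Fluo-4-AM. Compound dilution series added on FLIPR and calcium signal recorded 5 min for agonist activity. Each compound tested at least 3 times in duplicate.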

[9] = molecular target: T1, Vasopressin V1a receptor; experiment: Agonist activity at human liver vasopressin V1a receptor expressed in CHO cells assessed as increase in intracellular calcium flux measured for 5 mins by Fluo-4-AM dye based FLIPR assay; format: functional, cell-based; procedure, shortened: as §3
[10] = molecular target: T2, Vasopressin V1b receptor; experiment: Agonist activity at human vasopressin V1b receptor expressed in CHO cells assessed as increase in intracellular calcium flux measured for 5 mins by Fluo-4-AM dye based FLIPR assay; format: functional, cell-based
[11] = molecular target: T3, Vasopressin V2 receptor; experiment: Agonist activity at human kidney vasopressin V2 receptor expressed in CHO cells assessed as increase in intracellular calcium flux measured for 5 mins by Fluo-4-AM dye based FLIPR assay; format: functional, cell-based; procedure, shortened: as §3
[12] = molecular target: T4, Oxytocin receptor; experiment: Antagonist activity at human mammary gland oxytocin receptor expressed in CHO cells assessed as inhibition of agonist-induced intracellular calcium flux preincubated for 20 mins followed by oxytocin addition measured for 5 mins by Fluo-4-AM dye based FLIPR assay; format: functional, cell-based; settings: for IC50: cho
Procedure, shortened: (§4)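 CHO cells stably expressing the relevant human receptor, plated 24 h, loaded 60 min with 2 µM Fluo-4-AM and read on FLIPR. […] IC50 came from a variable-slope single-site competition fit of normalized fluorescence. At least 3 runs in duplicate.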

[13] = molecular target: T1, Vasopressin V1a receptor; experiment: Antagonist activity at human liver vasopressin V1a receptor expressed in CHO cells assessed as inhibition of agonist-induced intracellular calcium flux preincubated for 20 mins followed by AVP addition measured for 5 mins by Fluo-4-AM dye based FLIPR assay; format: functional, cell-based; procedure, shortened: as §4
[14] = molecular target: T2, Vasopressin V1b receptor; experiment: Antagonist activity at human vasopressin V1b receptor expressed in CHO cells assessed as inhibition of agonist-induced intracellular calcium flux preincubated for 20 mins followed by AVP addition measured for 5 mins by Fluo-4-AM dye based FLIPR assay; format: functional, cell-based; procedure, shortened: as §4
[15] = molecular target: T3, Vasopressin V2 receptor; experiment: Antagonist activity at human kidney vasopressin V2 receptor expressed in CHO cells assessed as inhibition of agonist-induced intracellular calcium flux preincubated for 20 mins followed by AVP addition measured for 5 mins by Fluo-4-AM dye based FLIPR assay; format: functional, cell-based
Procedure, shortened: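 CHO cells stably expressing the relevant human receptor, plated 24 h, loaded 60 min with 2 µM Fluo-4-AM and read on FLIPR. IC50 came from a variable-slope single-site competition fit of normalized fluorescence. At least 3 runs in duplicate.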

[16] = species on record: Homo sapiens; experiment: Selectivity index, ratio of IC50 for human liver vasopressin V1a receptor to IC50 for human mammary gland oxytocin receptor
[17] = species on record: Homo sapiens; experiment: Selectivity index, ratio of IC50 for human mammary gland oxytocin receptor to IC50 for human liver vasopressin V1a receptor
[18] = molecular target: T5, Oxytocin receptor (Homo sapiens) (UniProt P30559); experiment: as §2; format: functional, cell-based; procedure, shortened: as §3
T5 sequence (whole entry): T4 sequence (P30559 whole entry)

[19] = Thermal stability of the compound at 50 degC at 0.5 mg/ml after 10 days by LC-MS analysis; format: physicochemical; settings: 240 h
Procedure, shortened: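 Peptides dissolved in water at 0.5 mg/mL and held at 50 °C. After 10 days, aliquots were analysed by direct-injection LC-MS. Remaining peptide was expressed as a percentage of the corresponding peak before heating.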

| half-life [1] | pKi [2] | pKi [3] | pKi [4] | pKi [5] | Ratio Ki [6] | Ratio Ki [7] | pEC50 [8] | pEC50 [9] | pEC50 [10] | pEC50 [11] | pIC50 ([12]; read-out: IC50) | pIC50 [13] | IC50 [14] | IC50 [15] | Ratio IC50 [16] | Ratio IC50 [17] | %max [18] | IC50 [12] | Stability [19] | SMILES |
| --- | --- | --- | --- | --- | --- | --- | --- | --- | --- | --- | --- | --- | --- | --- | --- | --- | --- | --- | --- | --- |
| 3 min | – | – | – | – | – | – | – | – | – | – | – | – | – | – | – | – | – | – | – | CC[C@H](C)[C@@H]1NC(=O)[C@H](Cc2ccc(O)cc2)NC(=O)[C@@H](N)CSSC[C@@H](C(=O)N2CCC[C@H]2C(=O)N[C@@H](CC(C)C)C(=O)NCC(N)=O)NC(=O)[C@H](CC(N)=O)NC(=O)[C@H](CCC(N)=O)NC1=O [OXYTOCIN] |
| – | 7.52 | < 5.22 | < 5.22 | 6.78 | 0.2 | 5.5 | < 5.00 | < 4.70 | 5.03 | 4.72 | 5.76 | 7.85 | Not Active | Not Active | 0.008 | 123 | – | – | – | CC[C@H](C)[C@@H]1NC(=O)[C@H](Cc2ccc(O)cc2)NC(=O)CCSCc2ccccc2CSC[C@@H](C(=O)N2CCC[C@H]2C(=O)N[C@@H](CCCNC(=N)N)C(=O)NCC(N)=O)NC(=O)[C@H](CC(N)=O)NC(=O)[C@H](CCC(N)=O)NC1=O ([Mpa]YIQNCPRG-NH2; linker 1-6 via oXylylene) |
| – | – | – | – | – | – | – | – | – | – | – | – | – | – | – | – | – | 45% | – | – | CC[C@H](C)[C@@H]1NC(=O)[C@H](Cc2ccc(OC)cc2)NC(=O)CCCSC[C@@H](C(=O)N2CCC[C@H]2C(=O)N[C@@H](CC(C)C)C(=O)NCC(N)=O)NC(=O)[C@H](CC(N)=O)NC(=O)[C@H](CCC(N)=O)NC1=O (Y(Me)IQNCPLG-NH2; linker N-5 via X1) |
| – | 5.77 | < 5.22 | – | 7.30 | – | – | 7.47 | < 4.70 | 5.53 | – | – | 5.36 | Not Active | – | – | – | 75% | Not Active | Stable | CC[C@H](C)[C@@H]1NC(=O)[C@H](Cc2ccc(O)cc2)NC(=O)CCSCc2cccc(c2)CSC[C@@H](C(=O)N2CCC[C@H]2C(=O)N[C@@H](CC(C)C)C(=O)NCC(N)=O)NC(=O)[C@H](CC(N)=O)NC(=O)[C@H](CCC(N)=O)NC1=O |
| – | 7.16 | < 5.22 | – | 6.66 | – | – | – | < 4.70 | 5.08 | – | – | 7.46 | Not Active | – | – | – | – | Not Active | – | CC[C@H](C)[C@@H]1NC(=O)[C@H](Cc2ccc(O)cc2)NC(=O)CCSCc2ccccc2CSC[C@@H](C(=O)N2CCC[C@H]2C(=O)N[C@@H](CC(C)C)C(=O)NCC(N)=O)NC(=O)[C@H](CC(N)=O)NC(=O)[C@H](CCC(N)=O)NC1=O |
